The text below walks through data of ChEMBL document CHEMBL4190284, “Exploring the Sponge Consortium Plakortis symbiotica-Xestospongia deweerdtae as a Potential Source of Antimicrobial Compounds and Probing the Pharmacophore for Antituberculosis Activity of Smenothiazole A by Diverted Total Synthesis” (J Nat Prod, 2017).

Each structure is given as a SMILES string. ≈ marks a conversion by molar mass, not a printed value. Where only a bound is given, the exact number is not on record here.

Data set [1] deals with Mycobacterium tuberculosis. The data set is described as follows: Antitubercular activity against Mycobacterium tuberculosis H37Rv by broth microdilution Alamar blue assay. Format: functional. The method, boiled down: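 Mtb H37Rv growth was measured by broth microdilution Alamar blue assay (MABA). Percentage inhibition at each concentration gave the MIC, defined as the lowest concentration preventing visible bacterial growth. Rifampicin served as positive control. Values are means of three experiments.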
A general note: Dilution methods test growth across graded concentrations, often in twofold steps.

The test system of data set [2] is Panel NCI-60 (60 carcinoma cell lines). The data set is described as follows: Cytotoxicity against human NCI60 cells assessed as cell growth at 10 uM relative to control. Format: cell-based. The procedure, abridged:
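Single-dose screen at 10 μM across the full NCI 60 cell line panel; read-out was percent cell growth.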

Data set [3] relates to Vero. The data set is described as follows: Cytotoxicity against African green monkey Vero cells assessed as reduction in cell viability. The note with it: Chlorocebus sabaeus. Format: cell-based.
Data set [4] relates to A2058. The experiment in a line: Cytotoxicity against human A2058 cells assessed as reduction in cell viability. Format: functional, cell-based.
The test system of data set [5] is DU-145. The experiment in a line: Cytotoxicity against human DU145 cells assessed as reduction in cell viability. Format: functional, cell-based.
For data set [6], the system named is Plasmodium falciparum. The data set is described as follows: Antiplasmodial activity against Plasmodium falciparum W2 assessed as parasite growth inhibition relative to control. Format: functional.

As a reminder, the MIC is the lowest concentration that inhibits growth of the organism. Turning to `C=C(C/C=C(\C)C(=O)N[C@H](C(=O)N1CCC[C@H]1c1nccs1)C(C)C)Cc1ccccc1`, the MIC in data set [1] was > 128 µg/mL. For the same molecule, in data set [2], the Activity is > 90%.

For the molecule `CC1=C(O)[C@@](C)(CCCCCCCCCCCCc2ccc(O)cc2)OC1=O`, the minimal inhibitory concentration (MIC) in data set [1] is > 128 µg/mL. For orientation: IC50 means the concentration at which inhibition is half-maximal. For `C/C(=C\C/C(=C\Cl)Cc1ccccc1)C(=O)N[C@H](C(=O)N1CCC[C@H]1c1nccs1)C(C)C`, the IC50 was > 128 µg/mL in data set [3], 20 µM in data set [4] and 15 µM in data set [5]. It took 4.1 µg/mL (≈ 8.43 µM) to inhibit growth in data set [1] (MIC). The “growth inhibition (GI)” value in data set [6] is given as 55%.

Regarding `CC1=C(O)[C@@](C)(CCCCC[C@H](C)CCCCc2ccc(O)cc2)OC1=O`, in data set [1], the MIC was > 128 µg/mL. For `CC1=C(O)[C@@](C)(CCCCC[C@H](C)CCCCc2ccc(O)c(O)c2)OC1=O`, the minimum inhibitory concentration (MIC) in data set [1] was > 128 µg/mL. On the same count and under the same terms, with `CO[C@H]1/C=C/O[C@@]2(C)Oc3c(C)c(O)c4c(O)c(c(/C=N/N5CCN(C)CC5)c(O)c4c3C2=O)NC(=O)/C(C)=C\C=C\[C@H](C)[C@H](O)[C@@H](C)[C@@H](O)[C@@H](C)[C@H](OC(C)=O)[C@@H]1C` [RIFAMPIN] the figure was 0.1 µg/mL (≈ 0.122 µM).
